In the EternaBench riboswitch data:

Tested on: MS2 coat protein
Assay: apparent Kd, MS2 coat protein; higher = weaker binding; RNA-MaP array; FMN 200 µM where present
Summary of the method: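 Stalled E. coli RNA polymerase transcribed the designs on Illumina sequencing-chip clusters. SNAP-549-labelled MS2 coat protein was titrated from 0.7 or 1.5 nM, doubling to 3 µM, without and then with constant ligand, in 100 mM Tris-HCl pH 7.5, 80 mM KCl, 4 mM MgCl2, BSA, DTT, yeast tRNA and Tween-20. Per-cluster binding curves were fitted to green signal normalised to red-channel RNA signal and control-cluster median Fmax. The apparent Kd is the median of the filtered fits.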

[1] = designed as: ON switch for flavin mononucleotide, no ligand
[2] = ligand present: flavin mononucleotide, designed as: ON switch for flavin mononucleotide
[3] = designed as: OFF switch for flavin mononucleotide, no ligand
[4] = ligand present: flavin mononucleotide, designed as: OFF switch for flavin mononucleotide

Sequence	apparent Kd [1] [nM]	apparent Kd [2] [nM]	apparent Kd [3] [nM]	apparent Kd [4] [nM]
GUUAAACAUGAGGAUCACCCAUGUCAAUGUAGUCGAGGAUAUGGGCAGCUGUGAGGCGUACUAGAAGGCGAAAAGG	270	57.5	–	–
CUUAGGUGUACAUGAGGAUCACCCAUGUCCCUGGUCAUUAGACAGGAUAUAUGGGCGGUCGCUUCAUAGAAGGGUUAAAUGGGU	837	780	–	–
UGUACCGUUGGAACGCGUCGAGUACAUGAGGAUCACCCAUGUCAGGAUAUGUGGCGGAAGGUAGCACAGAAGGGACAUAGAAAA	–	–	30.1	86.7
CACCGCGACAACGCGGUGUCACAUGAGGAUCACCCAUGUUCACAGGAUAUGCGAUAGCCAACGAAGCAGAAGGGUGAUUACUUA	41.1	111	–	–
CGUACUGAAGUGAGGAUAUUGUCUCGGAUACGAAACAAGAAGGCACAUGAGGAUCACCCAUGUAAACAGUACGA	–	–	17.5	14.2
GAUUACAAGUAAGGAUAUGUAUAUGAAACAUAUACAGAAGGUACAUGAGGAUCACCCAUGUUCUUGCAGCGCGAAUAUGUAAUC	–	–	17.1	21.1
GUAAACCUAGGAUAUACAUGAGGAUCACCCAUGUAUUGAUCGUGCGGCUGUUCCGGAGGUAGAAGGAGGAACCU	–	–	20.7	34.2
UUAAAGGCAGGAUAUACAUUUUUUUUAUUAUCCUCAUUAUUACAUGAGGAUCACCCAUGUAGAAGGGCCAAAUU	–	–	81.7	54.1
CAGUACUGAGGAUAUACAUGAGGAUCACCCAUGUGUUCCAGCUAGGAAACUAGCACUUGUAGAAGGCAGUACUG	–	–	24.6	267
CGCAACAUACAGAAGGAGUAAUUUAGAAGUGUACUAGGAUAUGUUUACAUGAGGAUCACCCAUGUCGAUGGGUAAAUAGUUGCG	–	–	988	437
CCCGACCUGAAGUCGAUACGGAGGAGAAGGCGCCUCCUGGGUCCACAUGAGGAUCACCCAUGUGGCGAGGAUAUCCUCAGUUUU	–	–	11.8	73.7
GCAGGAUAAGUGAGGAUAUACCUCUGGAUACAGAGGUAGAAGGCACAUGAGGAUCACCCAUGUCUAUCACCUGC	–	–	16	41.3
GAAAGAAAUCCAACAUGAGGAUCACCCAUGUUAGGCCAGUGGCAGGAUAUGGUGGGACUGAUGCACCAGAAGGGUCAGGUGGGC	17.9	10	–	–
ACACACCCAUGAGGUCCCUCCACAUGAGGAUCACCCAUGUGCAGAAGGUACGGCACGGUGUGCGGUAAGGAUAUGUACAAGUAA	–	–	6.08	7.71
CGGCCGGAUCGAGGAUAUAAGUCUAGGACAUGAGGAUCACCCAUGUAUGUCUUAGAAGGCGAUCCGGCCAGCCUGUUACAGGCA	32.9	6.18	–	–
UGCACUAGAUGAGGAUAUGCACAUGAGGAUCACCCAUGUGUGUGCUGCGGUGGUGAUCUGUAAAUGCAGAAGGCAUUCGGGCGG	–	–	111	63.9
UUUAUUUUGCAAGGAUAUGUUUAAUUUUAGUUUCCUUACACAUGAGGAUCACCCAUGUUAUACUUACAGAAGGUGCGUAAUUUU	–	–	130	103
GGCCUACGAGGAUAUCGCUAGCGGGACAUGAGGAUCACCCAUGUGUCGGACCGCGUCAUGCGAGAAGGUGUAAUGA	–	–	17.6	18.4
AACCAACAUGAGGAUCACCCAUGUCAACCCAAGGCAGGAUAUGCGAGAAUAACAAUGGGAGCAGAAGGGCCGACCU	110	54.9	–	–
UUAUUGUGAGGAUAUCAGGUGUGCUAGCGUACUGGUACAUCUGAGAAGGCACAUGAGGAUCACCCAUGUUCCUU	–	–	14.3	37.3
GACUGACAUGAGGAUCACCCAUGUAUUCGAGCAUGAGGAUAUAUGACUCGUCAUCGGCGGAUAGAAGGCAUGGUUG	162	212	–	–

Sequence	apparent Kd [1] [nM]	apparent Kd [2] [nM]	apparent Kd [3] [nM]	apparent Kd [4] [nM]
GCGGCUCCUGACAUGAGGAUCACCCAUGUUUAAUUAUUAAAUCAGGAUAUCCUCUCGAAACGAGAGGAGAAGGGAUAAGCUGCU	5.6	6.44	–	–
GUCUGAUUGUAGAAGGUACUUAAUACUCAUGUAACAUGAGGAUCACCCAUGUAUCAACAAUAUUGUAAGGAUAUACAAAUCUCA	–	222	–	–
ACAUACAUUCGAGGAUAUCGGUGAUAAAUUUUACGAGAAGGCGAUUUACGGCAUAAUGCUGUAGACAUGAGGAUCACCCAUGUA	71.5	39.2	–	–
AGCAAAAUAAGCAAGGAUAUGUAAUUUGGCACAUGAGGAUCACCCAUGUCAAUCCAUUUUUUUGAACAGAAGGUGCAUUUUUUUU	38.2	32.1	–	–
GGGAAGUGAGGAUAUGCUGCUCGUCACUUGCGUGAUGAGUAGCAGAAGGUACAUGAGGAUCACCCAUGUAAAAA	–	–	29.6	19
UGAAAGCUAGGAUAUACAUGAGGAUCACCCAUGUACCGGCUUGGCCCUGGUCCAAAGUGUAGAAGGAGCACGCC	–	–	28.2	50.3
CGAAGCCAAGGAUAUACAUGAGGAUCACCCAUGUGUUCCAGGCAAGCACAGCAGCGACGUAGAAGGUGGCUUCA	–	–	17.6	41.7
GCGUGGUUCUAGAAGGUGCUAGCGAUAAGCUAGCAAGGAUAUAGACAUGAGGAUCACCCAUGUCUUAGUGAAAUGGACACACGC	–	–	–	5.09
GGUGUAUAUGAGAAGGCGAUCAUGAAACAUGAUCGAGGAUAUCAUGUAAACAUGAGGAUCACCCAUGUAUGGGAAUAUUGCACC	133	15	–	–
GUCAGCUCGUGAGGAUAUACAUCACUGCUUCGGCAGUGUAUUAAGAUCACAUGAGGAUCACCCAUGUAGAAGGCACGAGCUGAU	–	–	42.5	620
UCAUGUAUGUAGGAUAUCGAUGUCCUUGGACAUCGAGAAGGACGUACAUGAGGAUCACCCAUGUAACUUGCAUG	–	–	25.4	16.8
AGCUGUGGCAGAGGAUAUACAAUCCUAAUCCAUUGCAAAUAGCGAUGGACAUGAGGAUCACCCAUGUAGAAGGCUGUCUCAGCA	–	–	297	65.2
GCCGGUUCCCUAGGAUAUGUACAUGAGGAUCACCCAUGUGCCUCUAGAGCCGGAACAGGGCAUGUACAGAAGGAGGGUCGACCC	–	–	–	8.03
AACAAUCUAUCUGAGGAUAUCAUGAAAUAAACAUGAGGAUCACCCAUGUGUAGGAAAACUGCAUAUGAGAAGGCAGAUAGAUUGA	930	43.5	–	–
UCAUUAUAAAUCCAUCAUAACUACAUGAGGAUCACCCAUGUGCAGGAUAUCGAUUAUUUUACUAACGAGAAGGGCAUUUACAGA	–	–	51.1	181
GGAUGACAAAGUCAUCCAUUACGAACAUGAGGAUCACCCAUGUAGGAUAUGCUUCACAAAGUGAAGCAGAAGGACAUGUGUCUU	–	–	30.2	154
GGACGUCACAUCUACAUGAGGAUCACCCAUGUCAAAAGACAUGAGGAUAUGCUACCUAAUUGGUAGCAGAAGGCAUGGACGUCC	1070	71.5	–	–
UGUCGGAGCAGAGGAUAUAUACAUGAGGAUCACCCAUGUAAAUGGAAUAGCUGGAAACAGCAAGUAUAGAAGGCUGCUCCGACA	–	–	37.4	112
GGAUUUGUUCCAAUUUCGGUGAGUAAGGAUAUGCAUGGCAUACAUGAGGAUCACCCAUGUUGUCGGCAGAAGGUGCCACAACGU	59.4	15.2	–	–
GUAGAGUAAGGAUAUACAGAAUAGGAUAGAAUGGUUAGAAUGUAGAAGGUACAUGAGGAUCACCCAUGUAAUGU	–	–	19.7	18.4
AUGUCGCUAGGAGGAUAUACAUGAUCUCGCACAUGUACCGCUCACGCCACAUGAGGAUCACCCAUGUAGAAGGCCUAGAGAGGU	–	–	18.6	54.8
